Measurements: ChEMBL document CHEMBL1123436, “Comparative toxicities and analgesic activities of three monomethylated analogues of acetaminophen” (J Med Chem, 1986)

Columns and labels:
[1] = species on record: Mus musculus; assay: Analgesic activity determined in mice using the Bradykinin-induced Writhing test; type: functional
Summary of the method: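 Male CD1 mice (15–20 g), test drug given orally 15 min before bradykinin ip (4 μg in 0.2 mL sterile water), then a second bradykinin injection (0.2 μg/0.1 mL) 15 min later. Writhing was scored over the next 10 min, with control groups of 10 mice. ED50 was derived by log-probit analysis from at least five doses, with 95% limits.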

[2] = test system: Mus musculus; assay: (§1) Hepatotoxicity in Swiss-Webster Mice Caused by compound at 750 mg/kg (i.p.) dose; type: functional; details: route intraperitoneal
Summary of the method: (§2)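 Male Swiss-Webster mice (20 g), groups of 10, were given a single ip dose of drug in saline with no pretreatment. Survivors were decapitated at 24 h and counted. Plasma ALT was measured, and liver sections (formalin-fixed, paraffin, H&E) were scored for necrosis severity in survivors. Values are means ± SE.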

[3] = test system: Mus musculus; assay: as §1; type: functional, organism-based; set-up: dose 750 mg/kg; summary of the method: as §2
[4] = (§3) Hepatotoxicity in Swiss-Webster Mice Caused by compound at 1000 mg/kg (i.p.) (phenobarbital pretreated animals)dose; type: functional, Mus musculus; details: route intraperitoneal
Summary of the method: (§4)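 Male Swiss-Webster mice (20 g), groups of 10. Sodium phenobarbital (80 mg/kg ip) was given 72, 60, 48 and 24 h before drug, then drug ip in saline. At 24 h: survivors counted, plasma ALT measured, and H&E liver sections scored for necrosis in survivors. Values are means ± SE.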

[5] = Hepatotoxicity in Swiss-Webster Mice Caused by compound at 1000 mg/kg (i.p.) (phenobarbital pretreated animals)dose; 5/10; type: functional, Mus musculus; details: route intraperitoneal; summary of the method: as §4
[6] = test system: Mus musculus; assay: Hepatotoxicity in Swiss-Webster Mice Caused by compound at 1000 mg/kg (i.p.) (cobaltous chloride pretreated animals)dose; type: functional, organism-based; set-up: dose 1000 mg/kg
Summary of the method: (§5)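 Male Swiss-Webster mice (20 g), groups of 10. Cobaltous chloride (30 mg/kg ip) was given 48, 36, 24 and 12 h before drug, then drug ip in saline. At 24 h: survivors counted, plasma ALT measured, and H&E liver sections scored for necrosis in survivors. Values are means ± SE.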

[7] = test system: Mus musculus; assay: (§6) Hepatotoxicity in Swiss-Webster Mice Caused by compound at 1000 mg/kg (i.p.) dose; type: functional; details: route intraperitoneal; summary of the method: as §2
[8] = test system: Mus musculus; assay: as §6; type: functional, organism-based; set-up: dose 1000 mg/kg; summary of the method: as §2
[9] = test system: Mus musculus; assay: Hepatotoxicity in Swiss-Webster Mice Caused by compound at 1000 mg/kg (i.p.) dose; 8/10; type: functional; details: route intraperitoneal; summary of the method: as §2
[10] = test system: Mus musculus; assay: Hepatotoxicity in Swiss-Webster Mice Caused by compound at 750 mg/kg (i.p.) dose; 10/10; type: functional; details: route intraperitoneal; summary of the method: as §2
[11] = test system: Mus musculus; assay: as §3; type: functional, organism-based; set-up: dose 1000 mg/kg; summary of the method: as §4
[12] = test system: Mus musculus; assay: (§7) Hepatotoxicity in Swiss-Webster Mice Caused by compound at 1000 mg/kg (i.p.) (pipernonyl butoxide pretreated animals)dose; type: functional, organism-based; set-up: dose 1000 mg/kg
Summary of the method: (§8)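 Male Swiss-Webster mice (20 g), groups of 10. Piperonyl butoxide (neat, single 1360 mg/kg ip dose) was given 30 min before drug, then drug ip in saline. At 24 h: survivors counted, plasma ALT measured, and H&E liver sections scored for necrosis in survivors. Values are means ± SE.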

[13] = test system: Mus musculus; assay: Hepatotoxicity in Swiss-Webster Mice Caused by compound at 1000 mg/kg (i.p.) (pipernonyl butoxide pretreated animals)dose; 10/10; type: functional; details: route intraperitoneal; summary of the method: as §8
[14] = Hepatotoxicity in Swiss-Webster Mice Caused by compound at 1000 mg/kg (i.p.) (cobaltous chloride pretreated animals)dose; 9/10; type: functional, Mus musculus; details: route intraperitoneal; summary of the method: as §5
[15] = test system: Mus musculus; assay: as §7; type: functional; details: route intraperitoneal; summary of the method: as §8

CC(=O)Nc1ccc(O)cc1C
ED50 [1]: 177 mg/kg
Hepatic necrosis in survivors [2]: 0.8
Plasma ALT at 24 h [3]: 690 mU ml-1
Hepatic necrosis in survivors [4]: 3.4
Survivors at 24 h [5]: 5
Plasma ALT at 24 h [6]: 40 mU ml-1
Hepatic necrosis in survivors [7]: 1.75
Plasma ALT at 24 h [8]: 2110 mU ml-1
Survivors at 24 h [9]: 8
Survivors at 24 h [10]: 10
Plasma ALT at 24 h [11]: 3920 mU ml-1
Plasma ALT at 24 h [12]: 75 mU ml-1
Survivors at 24 h [13]: 10
Survivors at 24 h [14]: 9
Hepatic necrosis in survivors [15]: 0
